Data on one compound can be found in ChEMBL document CHEMBL1821673, “Development of β-amino alcohol derivatives that inhibit Toll-like receptor 4 mediated inflammatory response as potential antiseptics” (J Med Chem, 2011).

The target in test [1] is Protein kinase C gamma type (Homo sapiens) (UniProt P05129). In words: Inhibition of PKCgamma at 28 uM by luciferase fragment complementation assay.
Test [2] deals with T1, Toll-like receptor 4 (Mus musculus, UniProt Q9QUK6).
T1 sequence (Q9QUK6 whole entry): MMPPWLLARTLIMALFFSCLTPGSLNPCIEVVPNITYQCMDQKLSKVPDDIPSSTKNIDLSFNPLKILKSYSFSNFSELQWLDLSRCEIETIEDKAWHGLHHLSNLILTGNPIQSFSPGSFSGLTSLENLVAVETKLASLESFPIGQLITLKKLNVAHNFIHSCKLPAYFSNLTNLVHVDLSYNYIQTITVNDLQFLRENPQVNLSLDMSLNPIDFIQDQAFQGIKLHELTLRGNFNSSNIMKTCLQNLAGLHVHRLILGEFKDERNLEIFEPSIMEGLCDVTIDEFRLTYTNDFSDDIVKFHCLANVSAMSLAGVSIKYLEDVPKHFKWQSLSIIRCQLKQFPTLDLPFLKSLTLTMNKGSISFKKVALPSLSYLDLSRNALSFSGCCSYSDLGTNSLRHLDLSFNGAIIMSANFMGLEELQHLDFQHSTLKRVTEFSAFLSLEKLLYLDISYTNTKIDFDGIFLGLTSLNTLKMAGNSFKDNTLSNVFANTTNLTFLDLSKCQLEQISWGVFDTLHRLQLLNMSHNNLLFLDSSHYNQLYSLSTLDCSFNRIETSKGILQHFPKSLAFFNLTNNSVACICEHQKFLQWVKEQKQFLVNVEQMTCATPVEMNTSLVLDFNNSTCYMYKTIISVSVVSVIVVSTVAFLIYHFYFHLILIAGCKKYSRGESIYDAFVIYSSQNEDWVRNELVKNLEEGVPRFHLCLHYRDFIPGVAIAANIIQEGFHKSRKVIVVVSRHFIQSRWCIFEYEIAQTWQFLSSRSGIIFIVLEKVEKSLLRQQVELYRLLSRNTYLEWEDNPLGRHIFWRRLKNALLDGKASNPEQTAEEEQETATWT
In words: Inhibition of LPS-induced TLR4 activation in mouse RAW264.7 cells assessed as reduction in NO production after 18 to 24 hrs. The test is classed as cell-based. An outline of the steps: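 RAW264.7 cells, 100,000 per well, grown 24 h in RPMI with 10% FBS, then switched to unsupplemented RPMI. LPS and compound added together, 18–24 h at 37 °C. Medium nitrite measured with 2,3-diaminonaphthalene (ex 365/em 450 nm) against a nitrite standard curve. Quadruplicate; IC50 by a modified Kou-type method.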

Test [3] deals with T2, Toll-like receptor 4 (Homo sapiens, UniProt O00206). In words: Inhibition of LPS-induced TLR4 activation in human whole blood assessed as reduction in plasma TNFalpha level at 250 uM preincubated for 5 to 10 mins. In short, it runs like this:
(§1)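 Fresh human blood anticoagulated with lepirudin, preincubated with compound 5–10 min at 37 °C, then stimulated with 100 ng/mL ultrapure E. coli 0111:B4 LPS, rotating 2 h at 37 °C. Stopped with EDTA 10 mM final; plasma TNF-α, IL-8 and IL-6 measured by singleplex Bio-plex, expressed as % of LPS without inhibitor. n = 3 or 9, paired two-sided t-test.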

For test [4], the target named is T2, Toll-like receptor 4. In words: Inhibition of LPS-induced TLR4 activation in human whole blood assessed as inhibition of TNFalpha release at 250 uM preincubated for 5 to 10 mins. In short, it runs like this: as §1
The target of test [5] is Serine/threonine-protein kinase PLK4 (Homo sapiens) (UniProt O00444). In words: Inhibition of PLK4 at 28 uM by luciferase fragment complementation assay.
Serine/threonine-protein kinase PLK4 (Homo sapiens), sequence (O00444 whole entry, the tested form may be a part): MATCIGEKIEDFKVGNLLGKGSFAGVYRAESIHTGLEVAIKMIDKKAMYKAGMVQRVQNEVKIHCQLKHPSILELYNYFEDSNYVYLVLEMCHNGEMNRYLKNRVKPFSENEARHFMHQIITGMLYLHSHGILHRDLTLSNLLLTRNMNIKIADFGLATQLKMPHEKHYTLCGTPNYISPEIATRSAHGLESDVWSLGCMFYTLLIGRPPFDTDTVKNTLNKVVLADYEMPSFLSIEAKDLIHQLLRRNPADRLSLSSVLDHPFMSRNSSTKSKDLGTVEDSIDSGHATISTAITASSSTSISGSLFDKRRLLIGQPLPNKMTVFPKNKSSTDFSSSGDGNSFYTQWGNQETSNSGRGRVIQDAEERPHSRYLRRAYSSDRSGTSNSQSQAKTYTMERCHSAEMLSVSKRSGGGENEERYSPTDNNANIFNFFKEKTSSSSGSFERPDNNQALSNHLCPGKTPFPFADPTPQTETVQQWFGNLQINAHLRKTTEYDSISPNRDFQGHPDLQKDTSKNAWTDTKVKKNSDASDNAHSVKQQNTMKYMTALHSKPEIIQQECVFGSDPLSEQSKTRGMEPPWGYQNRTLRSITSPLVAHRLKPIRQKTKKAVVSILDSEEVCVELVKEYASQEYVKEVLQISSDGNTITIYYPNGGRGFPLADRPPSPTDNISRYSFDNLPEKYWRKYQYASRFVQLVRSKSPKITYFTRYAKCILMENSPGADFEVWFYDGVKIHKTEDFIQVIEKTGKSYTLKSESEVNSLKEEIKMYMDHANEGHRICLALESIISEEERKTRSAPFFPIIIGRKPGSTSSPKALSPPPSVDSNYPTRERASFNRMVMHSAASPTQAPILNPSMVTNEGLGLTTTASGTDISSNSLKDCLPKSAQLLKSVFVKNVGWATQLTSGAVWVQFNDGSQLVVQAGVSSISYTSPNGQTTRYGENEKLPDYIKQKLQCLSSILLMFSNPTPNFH
The target of test [6] is T2, Toll-like receptor 4. In words: Inhibition of LPS-induced TLR4 activation in human whole blood assessed as inhibition of IL-6 release preincubated for 5 to 10 mins. In short, it runs like this:
as §1

Active and inactive are the calls of the source. No cut-off for these calls is given here.

T2 sequence (O00206 whole entry): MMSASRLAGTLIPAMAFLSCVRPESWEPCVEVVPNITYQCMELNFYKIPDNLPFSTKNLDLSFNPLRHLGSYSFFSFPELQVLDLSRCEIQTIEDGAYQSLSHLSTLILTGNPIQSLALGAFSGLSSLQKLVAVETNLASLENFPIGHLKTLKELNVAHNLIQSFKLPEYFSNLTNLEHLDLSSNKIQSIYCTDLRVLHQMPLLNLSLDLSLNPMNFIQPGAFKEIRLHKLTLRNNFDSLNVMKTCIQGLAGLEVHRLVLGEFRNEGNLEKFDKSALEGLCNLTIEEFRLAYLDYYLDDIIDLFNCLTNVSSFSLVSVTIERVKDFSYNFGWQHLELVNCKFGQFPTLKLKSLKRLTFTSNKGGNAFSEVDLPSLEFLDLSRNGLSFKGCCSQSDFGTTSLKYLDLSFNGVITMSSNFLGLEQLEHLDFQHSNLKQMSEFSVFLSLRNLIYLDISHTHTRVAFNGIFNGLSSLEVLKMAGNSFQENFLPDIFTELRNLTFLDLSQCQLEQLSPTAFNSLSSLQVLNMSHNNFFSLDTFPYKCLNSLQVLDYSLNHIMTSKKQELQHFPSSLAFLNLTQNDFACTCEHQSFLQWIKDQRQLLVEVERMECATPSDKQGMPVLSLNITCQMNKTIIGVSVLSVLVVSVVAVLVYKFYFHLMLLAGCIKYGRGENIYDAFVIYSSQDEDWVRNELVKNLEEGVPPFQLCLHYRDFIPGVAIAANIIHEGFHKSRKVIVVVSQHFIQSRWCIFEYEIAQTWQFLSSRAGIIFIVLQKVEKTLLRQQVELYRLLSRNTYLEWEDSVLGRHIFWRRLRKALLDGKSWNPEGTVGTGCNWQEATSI

As usually defined, the inhibition is the drop in the measured response relative to a control, in per cent. What is called IC50 is the midpoint of a concentration-inhibition curve. As to `CCOc1ccc(OCC(O)CN(C)Cc2c(C)nn(Cc3ccccc3Cl)c2C)cc1` (racemic), the inhibition in test [1] is at most 27%; in test [3] it was 43%; in test [5], at most 27%; in test [6], “Dose-dependent effect”. Also, the IC50 in test [2] amounted to 27.8 µM; in test [6] it was 318 µM. Further, the inhibition result in test [4] was “Active”.
